Reference: ChEMBL document CHEMBL1142774, “Substituted tetraazaacenaphthylenes as potent CRF1 receptor antagonists for the treatment of depression and anxiety” (Bioorg Med Chem Lett, 2005)

Experiments:
[1] = Displacement of [125I]o-CRF from recombinant human CRF receptors expressed in Chinese Hamster Ovary (CHO) cell membranes
[2] = Oral bioavailability in rat at 1 hr (dose 0.5 mg/kg i.v.); assay type: ADME, organism-based; settings: in vivo, 1 mg/kg
Procedure, shortened: (§1)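 The pharmacokinetic study used Hans–Wistar rats. Each compound was given by the oral route at 1 mg/kg and by the intravenous route at 0.5 mg/kg. Plasma clearance and oral bioavailability were derived from these two administrations.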

[3] = Brain/Plasma ratio level at 1 hr after a intravenous dose 0.5 mg/kg in rats; assay type: ADME, organism-based; parameters: dose 0.5 mg/kg, route intravenous; settings: rat, read-out: Penetration
Procedure, shortened: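 Hans–Wistar rats were given a single 0.5 mg/kg intravenous dose. Brain and plasma levels were measured at 1 h post-dose, and the brain/plasma ratio was taken from these levels.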

[4] = Plasma clearance at 1 hr after a intravenous dose 0.5 mg/kg in rats; assay type: ADME, organism-based; parameters: dose 0.5 mg/kg, route intravenous; settings: rat; procedure, shortened: as §1

SMILES | Log IC50 [1] | bioavailability [2] | Kp at 1 h [3] | clearance [4]
CCC(CC)n1cc2c3c(nc(C)nc31)N(c1ccc(C(F)(F)F)cc1C(F)(F)F)CC2 | -7.58 |  |  | 
CCCC(CCC)N1CCC2CN(c3ccc(Cl)cc3Cl)c3nc(C)nc1c32 (stereo unspecified) | -7.52 | 31% | 1.8 | 31 mL/min/kg
COCC(COC)N1CC2CCN(c3ccc(Cl)cc3Cl)c3nc(C)nc1c32 (stereo unspecified) | -5.9 |  |  | 
CCCC(CCC)N1CCC2CN(c3ccc(C(F)(F)F)cc3C(F)(F)F)c3nc(C)nc1c32 (stereo unspecified) | -7.39 |  |  | 
CCCC(CCC)N1CC2CCN(c3ccc(Cl)cc3Cl)c3nc(C)nc1c32 (stereo in doubt; 2ac) | -7.65 | 14% | 2 | 32 mL/min/kg
CCCC(CCC)N1CC2CCN(c3ccc(C(F)(F)F)cc3C(F)(F)F)c3nc(C)nc1c32 (stereo in doubt; 2ad) | -7.44 | 36% | 1.1 | 15 mL/min/kg
CCCC(CCC)N1CC2CCN(c3ccc(Cl)cc3Cl)c3nc(C)nc1c32 (stereo in doubt; 2ae) | -7.96 |  |  | 
CCCCN(CC)c1nc(C)nc2c1c(C)cn2-c1c(C)cc(C)cc1C [CP-154526] | -7.76 |  |  | 

Second part, the compound after the results:

Log IC50 [1] | bioavailability [2] | Kp at 1 h [3] | clearance [4] | SMILES
-7.16 |  |  |  | CCC(CC)N1CC2CCN(c3ccc(Cl)cc3Cl)c3nc(C)nc1c32 (stereo unspecified)
-5.35 |  |  |  | Cc1nc2c3c(n1)N(c1ccc(Cl)cc1Cl)CC3CCN2CC1CC1 (stereo unspecified)
-7.85 | 33% | 1.3 | 10 mL/min/kg | CCCC(CCC)n1cc2c3c(nc(C)nc31)N(c1ccc(C(F)(F)F)cc1C(F)(F)F)CC2
-7.21 |  |  |  | CCC(CC)n1cc2c3c(nc(C)nc31)N(c1ccc(C#N)cc1Cl)CC2
-7.35 |  |  |  | CCCC(CCC)n1cc2c3c(nc(C)nc31)N(c1ccc(C#N)cc1C)CC2
-6.74 |  |  |  | CCC(CC)N1CCC2CN(c3ccc(Cl)cc3Cl)c3nc(C)nc1c32 (stereo unspecified)
-7.57 |  |  |  | CCC(CC)n1cc2c3c(nc(C)nc31)N(c1ccc(C#N)cc1C)CC2
-7.42 |  |  |  | COCC(COC)Nc1nc(C)nc2c(-c3ccc(Cl)cc3Cl)c(C)nn12
-7.89 |  |  |  | CCCC(CCC)N1CC2CCN(c3ccc(Cl)cc3Cl)c3nc(C)nc1c32 (stereo in doubt; 2af)
-7.55 |  |  |  | CCCC(CCC)N1CC2CCN(c3ccc(C(F)(F)F)cc3C(F)(F)F)c3nc(C)nc1c32 (stereo in doubt; 2ag)
-7.84 |  |  |  | CCCC(CCC)N1CC2CCN(c3ccc(C(F)(F)F)cc3C(F)(F)F)c3nc(C)nc1c32 (stereo in doubt; 2ah)
